Data set [1] deals with Trypanosoma cruzi. The experiment in a line: Antitrypanosomal activity against Trypanosoma cruzi trypomastigote Y strain after 24 hrs by trypan blue exclusion assay.
The subject of a further data set is Mus musculus. Briefly: Toxicity in mouse assessed as general toxicity at 100 mg/kg, ip after 72 hrs. In kind it is organism-based. Also noted: dose 100 mg/kg, route intraperitoneal. The following applies: in vivo. Summed up:
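Mice received a single intraperitoneal dose of 100 mg/kg. They were watched for 72 h for general toxicity signs, including behavior and feeding, and for survival. Controls received only 100 µL of 30% DMSO:70% H₂O (v/v).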

Data set [2] is described as follows: Cytotoxicity against BALB/c mouse splenocyte assessed as [3H]thymidine incorporation by beta-counting. In kind it is cell-based. As to conditions: splenocytes, read-out: MNCC. Summed up: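 Splenocytes from BALB/c mice were plated at 5 × 10⁶ cells per well in DMEM with FCS and gentamycin. Each compound was tested at […], in triplicate, from DMSO stock. Cells were given ³H-thymidine at 1 µCi per well for 24 h at 37 °C and 5% CO₂. Incorporation was compared with untreated wells. The reported value is the highest concentration reducing incorporation by less than 10%.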
(In general: Incorporation of labelled thymidine or its analogues reports DNA synthesis.)

For data set [3], the system named is Trypanosoma cruzi. The experiment in a line: Antitrypanosomal activity against Trypanosoma cruzi Y strain.

For the compound `CC(=O)Nc1ccc(/C=N/NC(=O)c2nc(-c3ccccc3)no2)cc1`, the IC50 with Trypanosoma cruzi [1] (read-out: IC50) is 3.6 µM; in the data set with Trypanosoma cruzi [1] (read-out: pIC50 (converted)), 3.63 µM; in the data set with Trypanosoma cruzi [3] it was 14.2 µM. In the data set on Mus musculus, the Activity entry was “Non-toxic”. Besides, the MNTC in data set [2] was determined as 95 µM.
As to `Cc1ccc(-c2noc(C(=O)N/N=C/c3ccc(O)cc3)n2)cc1`, the IC50 is 17.9 µM in the data set with Trypanosoma cruzi [1] (read-out: IC50), 17.8 µM in the data set on Trypanosoma cruzi [1] (read-out: pIC50 (converted)) and 47.8 µM in the data set with Trypanosoma cruzi [3]. Moreover, in data set [2], the MNTC is less than 1.1 µg/mL.
For the compound `O=C(N/N=C/c1ccc(O)cc1)c1nc(-c2ccccc2)no1`, the IC50 was 35.7 µM in the data set with Trypanosoma cruzi [1] (read-out: IC50), 35.5 µM in the data set with Trypanosoma cruzi [1] (read-out: pIC50 (converted)) and 78.3 µM in the data set with Trypanosoma cruzi [3]. In addition, the MNTC in data set [2] is 3.3 µg/mL.
As to `CC(=O)Nc1ccc(/C=N/NC(=O)c2nc(-c3ccc(Cl)cc3)no2)cc1`, the MNTC in data set [2] was found to be 100 µg/mL. In the data set on Trypanosoma cruzi [3], this compound yielded an IC50 of more than 150 µM.
The matching figures for `CC(=O)Nc1ccc(/C=N/NC(=O)c2nc(-c3ccc(F)cc3)no2)cc1`: 33 µg/mL and more than 150 µM.
With `O=C(N/N=C/c1ccc(O)cc1)c1nc(-c2ccc(Cl)cc2)no1`, the results for the IC50 with Trypanosoma cruzi [1] (read-out: IC50), in the data set on Trypanosoma cruzi [1] (read-out: pIC50 (converted)) and with Trypanosoma cruzi [3] were 21.2 µM, 21.4 µM and 21.6 µM, respectively. In addition, the MNTC in data set [2] is less than 1.1 µg/mL.
Consider `O=C(N/N=C/c1ccc(O)cc1)c1nc(-c2ccc(Br)cc2)no1`, for which the figures for the IC50 with Trypanosoma cruzi [1] (read-out: IC50), with Trypanosoma cruzi [1] (read-out: pIC50 (converted)) and with Trypanosoma cruzi [3] were 20.5 µM, 20.4 µM and 19.6 µM, respectively. The Activity result in the data set with Mus musculus is recorded as “Non-toxic”. Moreover, the MNTC in data set [2] was 97 µM.
Turning to `CC(=O)Nc1ccc(/C=N/NC(=O)c2nc(-c3ccc(Br)cc3)no2)cc1`, in data set [2], the MNTC was 33 µg/mL. In the data set with Trypanosoma cruzi [3], the IC50 was more than 150 µM.
`O=C(N/N=C/c1ccc(O)cc1)c1nc(-c2ccc([N+](=O)[O-])cc2)no1`: the IC50 is 21.3 µM in the data set on Trypanosoma cruzi [1] (read-out: IC50), 21.4 µM with Trypanosoma cruzi [1] (read-out: pIC50 (converted)) and 25.2 µM in the data set with Trypanosoma cruzi [3]. Also, in data set [2], the MNTC was less than 1.1 µg/mL.
For `COc1ccc(-c2noc(C(=O)N/N=C/c3ccc(NC(C)=O)cc3)n2)cc1`, the MNTC in data set [2] is 100 µg/mL. In the data set on Trypanosoma cruzi [3], this compound returned an IC50 of more than 150 µM.
`CC(=O)Nc1ccc(/C=N/NC(=O)c2nc(-c3ccc(C)cc3)no2)cc1`: the IC50 in the data set on Trypanosoma cruzi [1] (read-out: IC50) is 3.9 µM; with Trypanosoma cruzi [1] (read-out: pIC50 (converted)), 3.89 µM; in the data set on Trypanosoma cruzi [3], 9.8 µM. For the same compound, the MNTC in data set [2] was 30 µM.
Take `CC(=O)Nc1ccc(/C=N/NC(=O)c2nc(-c3ccc([N+](=O)[O-])cc3)no2)cc1`: in data set [2], the MNTC came to 33 µg/mL. The compound also had an IC50 with Trypanosoma cruzi [3] of more than 150 µM.
As for `COc1ccc(-c2noc(C(=O)N/N=C/c3ccc(O)cc3)n2)cc1`, the IC50 in the data set with Trypanosoma cruzi [1] (read-out: IC50) was 32.5 µM; in the data set on Trypanosoma cruzi [1] (read-out: pIC50 (converted)), 32.4 µM; in the data set with Trypanosoma cruzi [3], 13.8 µM. In addition, the MNTC in data set [2] is 85 µM.
The matching figures for `O=C(N/N=C/c1ccc(O)cc1)c1nc(-c2ccc(F)cc2)no1`: 16.7 µM, 16.6 µM, 21 µM and less than 1.1 µg/mL.
For `O=C(N/N=C/c1ccc(O)cc1)c1nc(-c2ccc(O)cc2)no1`, in that order: 100 µM, 100 µM, 127 µM and 100 µg/mL.
As for `CC(=O)Nc1ccc(/C=N/NC(=O)c2nc(-c3ccc(O)cc3)no2)cc1`, in data set [2], the MNTC stood at 33 µg/mL. Besides, the IC50 in the data set with Trypanosoma cruzi [3] was more than 150 µM.
As for `O=C(Cn1ccnc1[N+](=O)[O-])NCc1ccccc1` [BENZNIDAZOLE], the IC50 in the data set with Trypanosoma cruzi [1] (read-out: pIC50 (converted)) was 5.01 µM. Further, in data set [2], the MNTC amounted to 100 µg/mL.
Turning to `CN(C)c1ccc(C(=C2C=CC(=[N+](C)C)C=C2)c2ccc(N(C)C)cc2)cc1` [GENTIAN VIOLET], the IC50 with Trypanosoma cruzi [1] (read-out: IC50) was determined as 2.1 µM. Also, the MNTC in data set [2] was less than 1 µg/mL.

These data come from ChEMBL document CHEMBL1152555, “Design, synthesis and cruzain docking of 3-(4-substituted-aryl)-1,2,4-oxadiazole-N-acylhydrazones as anti-Trypanosoma cruzi agents” (Bioorg Med Chem, 2009).
